Results as given in ChEMBL document CHEMBL2177040, “Down-regulation of the human VEGF gene expression by perylene monoimide derivatives” (Bioorg Med Chem Lett, 2012).
Activity calls are given as the source filed them. No cut-off for these calls is given here.

Experiments:
[1] = system: A549; assay: Downregulation of GAPDH mRNA expression in human A549 cells at 3 to 24 uM after 24 hrs by semi-quantitative RT-PCR analysis; type: functional, cell-based
In short: (§1)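 A549 cells (3.0 × 10^5) treated 24 h at graded compound concentrations; RNA reverse-transcribed and GAPDH cDNA amplified by gene-specific PCR at a cycle number chosen for linear signal, with band intensity by semi-quantitative gel read-out.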

[2] = system: A549; assay: Downregulation of Max mRNA expression in human A549 cells at 3 to 24 uM after 24 hrs by semi-quantitative RT-PCR analysis; type: functional, cell-based
[3] = system: A549; assay: Downregulation of COX2 mRNA expression in human A549 cells at 3 to 24 uM after 24 hrs by semi-quantitative RT-PCR analysis; type: functional, cell-based
[4] = system: Nucleic Acid; assay: Binding affinity to c-Myc quadruplex DNA in human A549 cells assessed as downregulation of c-Myc mRNA expression after 24 hrs by semi-quantitative RT-PCR analysis; type: cell-based
[5] = system: Nucleic Acid; assay: Binding affinity to VEGF quadruplex DNA in human A549 cells assessed as downregulation of VEGF mRNA expression after 24 hrs by semi-quantitative RT-PCR analysis; type: cell-based
In short: (§2)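 A549 cells (3.0 × 10^5) exposed to a range of compound concentrations for 24 h; total RNA reverse-transcribed and cDNA amplified with gene-specific primers at a cycle number chosen per gene for linear signal. VEGF bands quantified by densitometry, normalized to GAPDH; three separate experiments.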

[6] = system: Nucleic Acid; assay: Binding affinity to Bcl2 quadruplex DNA in human A549 cells assessed as downregulation of Bcl2 mRNA expression in human A549 cells after 24 hrs by semi-quantitative RT-PCR analysis; type: cell-based
[7] = system: Nucleic Acid; assay: Binding affinity to VEGF quadruplex DNA in human A549 cells assessed as downregulation of VEGF protein level after 24 hrs by Western blot analysis; type: cell-based
In short: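 A549 cells (3.0 × 10^5) treated with a range of compound concentrations for 24 h; lysate proteins separated by SDS-PAGE and blotted with rabbit polyclonal anti-VEGF, detected with HRP-conjugated goat anti-rabbit IgG.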

[8] = system: Nucleic Acid; assay: Binding affinity to VEGF quadruplex DNA in human A549 cells assessed as downregulation of VEGF121 mRNA expression after 24 hrs by semi-quantitative RT-PCR analysis; type: cell-based; in short: as §2
[9] = system: Nucleic Acid; assay: Binding affinity to VEGF quadruplex DNA in human A549 cells assessed as downregulation of VEGF165 mRNA expression after 24 hrs by semi-quantitative RT-PCR analysis; type: cell-based; in short: as §2
[10] = system: A549; assay: Cytotoxicity against human A549 cells assessed as cell viability after 72 hrs by SRB assay; type: functional, cell-based; conditions: A549, 72 h
In short: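 Sulforhodamine B colorimetric assay on A549 cells. IC50 derived from the concentration versus percent growth inhibition curve. Mean ± standard deviation of three independent experiments, each in triplicate.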

[11] = system: Nucleic Acid; assay: Binding affinity to VEGF quadruplex DNA at 40 uM after 1 to 72 hrs by spectroscopic analysis; type: nucleic-acid assay
In short: (§3)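 Visible absorbance spectra of compound (40 µM) in 10 mM Tris-HCl pH 7.4 with 100 mM KCl, without DNA, with preformed VEGF quadruplex (20 µM V32G), or with salmon sperm duplex DNA matched in absorbance to the quadruplex; recorded at 0, 8 and 72 h incubation.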

[12] = Solubility of the compound in Tris-HCl buffer at 40 uM at pH 7.4 after 1 to 72 hrs by spectroscopic analysis in presence of salmon sperm DNA duplex; type: physicochemical; conditions: pH 7.4, 40 µM; in short: as §3
[13] = Solubility of the compound in Tris-HCl buffer at 40 uM at pH 7.4 after 1 to 72 hrs by spectroscopic analysis in presence of VEGF quadruplex; type: physicochemical; conditions: pH 7.4, 40 µM; in short: as §3
[14] = Solubility of the compound in Tris-HCl buffer at 40 uM at pH 7.4 after 1 to 72 hrs by spectroscopic analysis in absence of DNA; type: physicochemical; conditions: pH 7.4, 40 µM
In short: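 Compound at 40 µM in 10 mM Tris-HCl pH 7.4 with 100 mM KCl, without DNA. Visible absorbance spectra recorded at 0, 8 and 72 h.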

[15] = system: Nucleic Acid; assay: Binding affinity to VEGF V32G-G-quadruplex DNA at 1 to 32 uM after 10 hrs by polyacrylamide electrophoresis; type: nucleic-acid assay
In short: (§4)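 Duplex/G-quadruplex competition: FAM-labelled G-rich strand V32G (2 µM) plus complementary C-rich strand (2 µM) with twofold-diluted compound in Tris-HCl pH 7.4, 100 mM KCl; denatured 95 °C 5 min, slow-cooled to 55 °C and held 10 h, then rapidly cooled to 4 °C. Products resolved on 16% native PAGE containing 50 mM KCl (4 °C, 350 V, 10 h); duplex vs monomeric quadruplex bands imaged.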

[16] = system: Nucleic Acid; assay: Binding affinity to VEGF VT-66-G-quadruplex DNA after 30 mins by DNA polymerase stop assay; type: nucleic-acid assay
In short: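 Polymerase stop: compound (twofold dilution) with template VT-66 (100 nM) and FAM-labelled primer P16 (100 nM) in 10 mM Tris-HCl pH 7.4, denatured 95 °C 5 min, slow-cooled to 37 °C. Extension started with dNTPs, 3 mM MgCl2 and Klenow fragment (1 unit), 37 °C 30 min. Resolved on 12% denaturing PAGE; stopped/(stopped+full-length) ratio plotted against concentration.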

[17] = system: A549; assay: Downregulation of GAPDH mRNA expression in human A549 cells at 0.75 to 6 uM after 24 hrs by semi-quantitative RT-PCR analysis; type: functional, cell-based; in short: as §1
[18] = system: A549; assay: Downregulation of Max mRNA expression in human A549 cells at 0.75 to 6 uM after 24 hrs by semi-quantitative RT-PCR analysis; type: functional, cell-based
[19] = system: A549; assay: Downregulation of COX2 mRNA expression in human A549 cells at 0.75 to 6 uM after 24 hrs by semi-quantitative RT-PCR analysis; type: functional, cell-based
[20] = system: Nucleic Acid; assay: Binding affinity to VEGF quadruplex DNA in human A549 cells assessed as downregulation of VEGF protein level at 0.2 to 2.8 uM after 24 hrs by Western blot analysis; type: cell-based
In short: (§5)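 A549 cells (3.0 × 10^5) exposed to a range of compound concentrations for 24 h. Lysate proteins separated by SDS-PAGE and blotted with rabbit polyclonal VEGF antibody, then HRP-conjugated goat anti-rabbit IgG. Top concentrations chosen from cytotoxicity data.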

[21] = system: Nucleic Acid; assay: Binding affinity to VEGF quadruplex DNA in human A549 cells assessed as downregulation of VEGF protein level at 3.1 to 50 uM after 24 hrs by Western blot analysis; type: cell-based; in short: as §5
[22] = system: Nucleic Acid; assay: Binding affinity to VEGF quadruplex DNA in human A549 cells assessed as downregulation of VEGF165 mRNA expression at 50 uM after 24 hrs by semi-quantitative RT-PCR analysis; type: cell-based
In short: (§6)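 A549 cells (3.0 × 10^5) treated 24 h. Total RNA extracted and reverse-transcribed; cDNA amplified with gene-specific primers, with cycle number set so that product intensity tracks cDNA amount. Both VEGF bands quantified by scan densitometry and normalised to GAPDH; three separate experiments.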

[23] = system: Nucleic Acid; assay: Binding affinity to VEGF quadruplex DNA in human A549 cells assessed as downregulation of VEGF121 mRNA expression at 50 uM after 24 hrs by semi-quantitative RT-PCR analysis; type: cell-based; in short: as §6
[24] = system: Nucleic Acid; assay: Binding affinity to VEGF V32G-double stranded DNA at 1 to 32 uM after 10 hrs by polyacrylamide electrophoresis; type: nucleic-acid assay
In short: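 FAM-labeled VEGF G-rich strand (V32G, 2 µM) plus complementary C-rich strand (2 µM) with twofold-diluted compound in Tris-HCl pH 7.4, 100 mM KCl. Denatured 95 °C 5 min, slow-cooled to 55 °C, held 10 h, then rapidly cooled to 4 °C. Separated on 16% native PAGE with 50 mM KCl (4 °C, 350 V, 10 h); duplex vs monomeric quadruplex bands imaged.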

[25] = Inhibition of DNA polymerase at > 1 uM
In short: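 Klenow polymerase stop assay. Template VT-66 (100 nM) and FAM-primer P16 (100 nM) with twofold-diluted compound in 10 mM Tris-HCl pH 7.4, denatured 95 °C 5 min, slow-cooled to 37 °C. Extension started with dNTPs, 3 mM MgCl2 and Klenow fragment (1 unit), 37 °C 30 min. Products on 12% denaturing PAGE; stopped/total extended ratio plotted.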

[26] = system: Nucleic Acid; assay: Binding affinity to VEGF quadruplex DNA in human MCF7 cells assessed as downregulation of VEGF mRNA expression at 0.75 to 6 uM after 24 hrs by semi-quantitative RT-PCR analysis; type: cell-based
[27] = system: Nucleic Acid; assay: Binding affinity to VEGF quadruplex DNA in human HeLa cells assessed as downregulation of VEGF mRNA expression at 0.75 to 6 uM after 24 hrs by semi-quantitative RT-PCR analysis; type: cell-based
[28] = system: Nucleic Acid; assay: Binding affinity to VEGF quadruplex DNA in human HCT15 cells assessed as downregulation of VEGF mRNA expression at 0.75 to 6 uM after 24 hrs by semi-quantitative RT-PCR analysis; type: cell-based; conditions: HCT-15
[29] = system: HeLa; assay: Cytotoxicity against human HeLa cells assessed as cell viability after 72 hrs by SRB assay; type: functional, cell-based
[30] = system: MCF7; assay: Cytotoxicity against human MCF7 cells assessed as cell viability after 72 hrs by SRB assay; type: functional, cell-based; conditions: MCF7, 72 h
[31] = system: HCT-15; assay: Cytotoxicity against human HCT15 cells assessed as cell viability after 72 hrs by SRB assay; type: functional, cell-based; conditions: HCT-15, 72 h
[32] = Solubility of the compound in Tris-HCl buffer at 40 uM at pH 7.4 after 72 hrs by spectroscopic analysis in absence of DNA; type: physicochemical; conditions: pH 7.4, 72 h; in short: as §3
[33] = system: Nucleic Acid; assay: Binding affinity to VEGF V32G-G-quadruplex DNA after 10 hrs by polyacrylamide electrophoresis; type: nucleic-acid assay; in short: as §4

Compound | Activity [4] | Activity [5] | Activity [6] | Activity [7] | Activity [8] | Activity [9] | IC50 [10] | Activity [11] | solubility [12] | solubility [13] | solubility [14] | Activity [15] | Activity [16] | Activity [17] | Activity [18] | Activity [19] | Activity [20] | Activity [21] | also measured
O=C1c2ccc3c4ccc5c6c(ccc(c7ccc(c2c37)C(=O)N1CCN1CCCCC1)c64)C(=O)N(CCN1CCCCC1)C5=O | Dose-dependent effect | Dose-dependent effect | Dose-dependent effect | Dose-dependent effect | Dose-dependent effect | Dose-dependent effect | 52.4 µM | Active | soluble | soluble | Insoluble | Active | Dose-dependent effect | – | – | – | – | – | Activity [1]: inactive; Activity [2]: inactive; Activity [3]: inactive
CC[N+](C)(CC)CCN1C(=O)c2ccc3c4cccc5cccc(c6ccc(c2c36)C1=O)c54.Cc1ccc(S(=O)(=O)[O-])cc1 | Dose-dependent effect | Dose-dependent effect | Dose-dependent effect | – | Dose-dependent effect | Dose-dependent effect | 3.2 µM | – | soluble | soluble | Insoluble | Active | Dose-dependent effect | inactive | inactive | inactive | inactive | inactive | –
C[n+]1ccc(-c2c3nc(c(-c4cc[n+](C)cc4)c4ccc([nH]4)c(-c4cc[n+](C)cc4)c4ccc([nH]4)c(-c4cc[n+](C)cc4)c4nc2C=C4)C=C3)cc1 [TMPYP4] | – | – | – | – | – | – | 43.1 µM | – | – | – | – | – | Dose-dependent effect | – | – | – | inactive | inactive | Activity [22]: inactive; Activity [23]: inactive; Activity [24]: Active; inhibition [25]: Active
CCN(CC)CCN1C(=O)c2ccc3c4cccc5c(N6CCNCC6)ccc(c6ccc(c2c36)C1=O)c54 | Dose-dependent effect | Dose-dependent effect | Dose-dependent effect | Dose-dependent effect | Dose-dependent effect | Dose-dependent effect | 4 µM | inactive | soluble | soluble | – | – | Dose-dependent effect | inactive | inactive | inactive | – | – | Activity [26]: Active; Activity [27]: Active; Activity [28]: Active; IC50 [29]: 3 µM; IC50 [30]: 5.5 µM; IC50 [31]: 4.7 µM; solubility [32]: soluble; Activity [33]: Active
